In ChEMBL document CHEMBL3425450, “Neuroactive Steroids. 1. Positive Allosteric Modulators of the (γ-Aminobutyric Acid)A Receptor: Structure-Activity Relationships of Heterocyclic Substitution at C-21” (J Med Chem, 2015):
Values after ≈ are worked out from the molar mass of the structure shown.

How the values were obtained:
[1] = Clearance in human liver microsomes at 10 uM after 60 mins by HPLC-MS/MS analysis; type: ADME
[2] = Clearance in rat liver microsomes at 10 uM after 60 mins by HPLC-MS/MS analysis; type: ADME
[3] = Clearance in mouse liver microsomes at 10 uM after 60 mins by HPLC-MS/MS analysis; type: ADME
[4] = Clearance in Sprague-Dawley rat at 5 mg/kg, iv and 20 mg/kg, po by LC-MS/MS analysis; type: ADME, organism-based; conditions: in vivo
Method in brief: (§1)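 Rats were dosed i.v. at 5 mpk and orally at 20 mpk. Clearance and oral bioavailability were calculated from mean plasma concentrations of 2 rats.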

[5] = Oral bioavailability in Sprague-Dawley rat at 20 mg/kg by LC-MS/MS analysis; type: ADME, organism-based; conditions: in vivo; method in brief: as §1
[6] = Ratio of drug level in brain to plasma in Sprague-Dawley rat at 5 mg/kg, iv after 30 mins by LC-MS/MS analysis; type: ADME, organism-based; set-up: dose 5 mg/kg, route intravenous; conditions: read-out: BPR
Method in brief: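 Brain and plasma were sampled at a single point 30 min after the i.v. 5 mpk dose. The ratio was calculated from mean concentrations of 2 rats.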

[7] = target: GABA-A receptor; agonist GABA site; test: Positive allosteric modulation of recombinant alpha4beta3delta GABAA receptor (unknown origin) expressed in CHO cells assessed as potentiation of GABA-induced channel current treated for 30 s prior to GABA stimulation for 2s by manual patch assay; type: cell-based, Homo sapiens
[8] = target: GABA-A receptor; anion channel; test: Displacement of [3H]TBPS from GABAA receptor in Sprague-Dawley rat brain cortical membrane after 90 mins by liquid scintillation spectrometry
[9] = target: GABA-A receptor; agonist GABA site; test: Positive allosteric modulation of recombinant alpha1beta2gamma2 GABAA receptor (unknown origin) expressed in LTK cells assessed as potentiation of GABA-induced channel current treated for 30 s prior to GABA stimulation for 2s by Q-patch assay; type: cell-based, Homo sapiens
[10] = Lipophilicity, log D of the compound at 20 uM at pH 7.4 by HPLC-MS/MS analysis; type: physicochemical; conditions: buffer
[11] = Aqueous solubility of the compound at pH 7.4 by HPLC-MS/MS analysis; type: physicochemical; conditions: buffer
[12] = Retention time of the compound by LC-MS analysis; type: physicochemical
Method in brief: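 Eluents were water and acetonitrile, each with TFA, run as a 5 to 95% acetonitrile gradient over 1.5 min at 1.5 mL/min. Capillary voltage was 3.5 kV and fragmentor voltage 50 V.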

| SMILES | CLhep predicted at 10 µM [1] [mL/min/kg] | CLhep predicted at 10 µM [2] [mL/min/kg] | CLhep predicted at 10 µM [3] [mL/min/kg] | clearance [4] [mL/min/kg] | bioavailability [5] [%] | Kp at 0.5 h [6] | EC50 [7] [nM] | IC50 [8] [nM] | EC50 [9] [nM] | logD at 20 µM [10] | solubility [11] [µM] | Retention_time [12] [min] |
| --- | --- | --- | --- | --- | --- | --- | --- | --- | --- | --- | --- | --- |
| CC(=O)[C@H]1CC[C@H]2[C@@H]3CC[C@H]4C[C@H](O)CC[C@]4(C)[C@H]3CC[C@]12C [BREXANOLONE] | 8.33 | 55.7 | 67.5 | 80 | 2.3 | 1.8 | 75.5 | 22 | 237 | 4.9 | 3.3 (≈ 1.05 µg/mL) | – |
| C[C@@]1(O)CC[C@H]2[C@H](CC[C@@H]3[C@@H]2CC[C@]2(C)[C@@H](C(=O)CN4CCCC4)CC[C@@H]32)C1 | – | – | – | – | – | – | – | 1290 | – | – | – | 0.745 |
| C[C@@]1(O)CC[C@H]2[C@H](CC[C@@H]3[C@@H]2CC[C@]2(C)[C@@H](C(=O)Cn4ccnc4)CC[C@@H]32)C1 | – | – | – | – | – | – | 3130 | 21 | > 3000 | – | – | 0.76 |
| C[C@@]1(O)CC[C@H]2[C@H](CC[C@@H]3[C@@H]2CC[C@]2(C)[C@@H](C(=O)Cn4ncc5cccnc54)CC[C@@H]32)C1 | – | – | – | – | – | – | 1870 | 16 | 1750 | – | – | 0.9 |
| C[C@@]1(O)CC[C@H]2[C@H](CC[C@@H]3[C@@H]2CC[C@]2(C)[C@@H](C(=O)Cn4cc5ccccc5n4)CC[C@@H]32)C1 | – | – | – | – | – | – | 2520 | 11 | 1900 | – | – | 0.92 |
| C[C@@]1(O)CC[C@H]2[C@H](CC[C@@H]3[C@@H]2CC[C@]2(C)[C@@H](C(=O)Cn4ncc5cnccc54)CC[C@@H]32)C1 | – | – | – | – | – | – | 1400 | 33 | > 3000 | – | – | 0.75 |
| C[C@@]1(O)CC[C@H]2[C@@H](CC[C@@H]3[C@@H]2CC[C@]2(C)[C@@H](C(=O)Cn4nccn4)CC[C@@H]32)C1 | – | – | – | – | – | – | 1420 | 54 | 592 | – | – | 0.889 |
| C[C@@]1(O)CC[C@H]2[C@H](CC[C@@H]3[C@@H]2CC[C@]2(C)[C@@H](C(=O)Cn4cncn4)CC[C@@H]32)C1 | – | – | – | – | – | – | > 3000 | 140 | > 3000 | – | – | 0.829 |
| C[C@@]1(O)CC[C@H]2[C@H](CC[C@@H]3[C@@H]2CC[C@]2(C)[C@@H](C(=O)Cn4ncc5c4CCCC5)CC[C@@H]32)C1 | – | – | – | – | – | – | > 3000 | 50 | 1490 | – | – | 0.94 |
| C[C@@]1(O)CC[C@H]2[C@H](CC[C@@H]3[C@@H]2CC[C@]2(C)[C@@H](C(=O)Cn4cc5cnccc5n4)CC[C@@H]32)C1 | – | – | – | – | – | – | 1350 | 24 | > 3000 | – | – | 1.06 |
| C[C@@]1(O)CC[C@H]2[C@@H](CC[C@@H]3[C@@H]2CC[C@]2(C)[C@@H](C(=O)Cn4ccnc4)CC[C@@H]32)C1 | – | – | – | – | – | – | > 3000 | 108 | > 3000 | – | – | 0.76 |
| C[C@@]1(O)CC[C@H]2[C@@H](CC[C@@H]3[C@@H]2CC[C@]2(C)[C@@H](C(=O)Cn4ccnn4)CC[C@@H]32)C1 | – | – | – | – | – | – | 1320 | 102 | 2740 | – | – | 0.85 |
| CC(=O)[C@H]1CC[C@H]2[C@@H]3CC[C@H]4C[C@](C)(O)CC[C@@H]4[C@H]3CC[C@]12C | 8.33 | 52.8 | 67.5 | – | – | – | 553 | 74 | 355 | 5.1 | 1 (≈ 0.319 µg/mL) | – |
| C[C@@]1(O)CC[C@H]2[C@H](CC[C@@H]3[C@@H]2CC[C@]2(C)[C@@H](C(=O)Cn4cnnn4)CC[C@@H]32)C1 | – | – | – | – | – | – | 394 | 69 | 2200 | – | – | 0.84 |
| C[C@@]1(O)CC[C@H]2[C@H](CC[C@@H]3[C@@H]2CC[C@]2(C)[C@@H](C(=O)Cn4cccn4)CC[C@@H]32)C1 | – | – | – | – | – | – | 1460 | 32 | 945 | – | – | 0.88 |
| C[C@@]1(O)CC[C@H]2[C@H](CC[C@@H]3[C@@H]2CC[C@]2(C)[C@@H](C(=O)Cn4ccnn4)CC[C@@H]32)C1 | – | – | – | – | – | – | 1830 | 27 | 1840 | – | – | 0.84 |
| C[C@@]1(O)CC[C@H]2[C@H](CC[C@@H]3[C@@H]2CC[C@]2(C)[C@@H](C(=O)Cn4ncc5ccncc54)CC[C@@H]32)C1 | – | – | – | – | – | – | > 3000 | 17 | > 3000 | – | – | 0.8 |
| C[C@@]1(O)CC[C@H]2[C@H](CC[C@@H]3[C@@H]2CC[C@]2(C)[C@@H](C(=O)Cn4ncc5ncccc54)CC[C@@H]32)C1 | – | – | – | – | – | – | > 3000 | 25 | 2510 | – | – | 0.85 |
| C[C@@]1(O)CC[C@H]2[C@H](CC[C@@H]3[C@@H]2CC[C@]2(C)[C@@H](C(=O)Cn4cc5cccnc5n4)CC[C@@H]32)C1 | – | – | – | – | – | – | 1020 | 42 | > 3000 | – | – | 0.8 |
| C[C@@]1(O)CC[C@H]2[C@@H](CC[C@@H]3[C@@H]2CC[C@]2(C)[C@@H](C(=O)Cn4cnnn4)CC[C@@H]32)C1 | – | – | – | – | – | – | 2140 | 214 | > 3000 | – | – | 0.86 |
| C[C@@]1(O)CC[C@H]2[C@H](CC[C@@H]3[C@@H]2CC[C@]2(C)[C@@H](C(=O)Cn4ncc5ccccc54)CC[C@@H]32)C1 | – | – | – | – | – | – | 508 | 15 | 1530 | – | – | 0.95 |
| C[C@@]1(O)CC[C@H]2[C@@H](CC[C@@H]3[C@@H]2CC[C@]2(C)[C@@H](C(=O)Cn4cccn4)CC[C@@H]32)C1 | – | – | – | – | – | – | 1150 | 149 | > 3000 | – | – | 0.89 |
| C[C@@]1(O)CC[C@H]2[C@@H](CC[C@@H]3[C@@H]2CC[C@]2(C)[C@@H](C(=O)Cn4cncn4)CC[C@@H]32)C1 | – | – | – | – | – | – | 781 | 174 | > 3000 | – | – | 0.84 |
| C[C@@]1(O)CC[C@H]2[C@@H](CC[C@@H]3[C@@H]2CC[C@]2(C)[C@@H](C(=O)CN4CCCC4)CC[C@@H]32)C1 | – | – | – | – | – | – | – | 2890 | – | – | – | 0.77 |
| CC(=O)[C@H]1CC[C@H]2[C@@H]3CC[C@H]4C[C@](C)(O)CC[C@]4(C)[C@H]3CC[C@]12C [GANAXOLONE] | 6.5 | 55.7 | 67.5 | 51.7 | 10 | 4 | 103 | 42 | 266 | 5.3 | 0.7 (≈ 0.233 µg/mL) | – |
| C[C@@]1(O)CC[C@H]2[C@H](CC[C@@H]3[C@@H]2CC[C@]2(C)[C@@H](C(=O)Cn4cc5c(n4)CCCC5)CC[C@@H]32)C1 | 10.8 | 55.7 | 67.5 | – | – | – | 178 | 24 | 724 | 5.7 | 0.3 (≈ 0.132 µg/mL) | 0.93 |
| CC(=O)[C@H]1CC[C@H]2[C@@H]3CC[C@@H]4C[C@](C)(O)CC[C@@H]4[C@H]3CC[C@]12C | – | – | – | – | – | – | 119 | 55 | 371 | – | – | – |
